Experimental findings from ChEMBL document CHEMBL1123695, “Synthesis and 3'-substituent effects of some 7 alpha-methoxy-1-oxacephems on antibacterial activity and alkaline hydrolysis rates” (1987) are described below.

Values after ≈ are worked out from the molar mass of the structure shown.

Common to all, as to type: functional
For assay [1], the system named is Escherichia coli. Description: Antibacterial activity against Escherichia coli (H) a sensitive gram-negative bacteria. In outline:
(§1)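 Agar dilution on sensitivity test agar containing serial twofold antibiotic dilutions. Overnight tryptosoy broth cultures were diluted in the same broth to about 10^6 cells/mL, and one loopful was applied with an inoculating device. Plates were incubated at 37 °C for 18-20 h. MIC was taken as the lowest concentration inhibiting visible growth, in micrograms per milliliter.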

A further assay deals with Klebsiella pneumoniae. Put plainly: Antibacterial activity against Kleb. pneumoniae (SRL-1) a sensitive gram-negative bacteria. In outline: as §1
Assay [2] has as its system Escherichia coli. Description: Antibacterial activity against Escherichia coli (EC-14) a sensitive gram-negative bacteria. The method, boiled down:
as §1

The subject of assay [3] is Bacteria. Put plainly: Geometric mean of the four MIC's of different sensitive gram negative bacteria.
Assay [4] relates to Escherichia coli. Put plainly: Antibacterial activity against Escherichia coli (NIHJ JC-2) a sensitive gram-negative bacteria. The method, boiled down:
as §1

Assay [5] deals with Bacteria. Description: Geometric mean of the four MIC's of different sensitive gram negative bacteria expressed.

As to `CO[C@@]1(NC(=O)Cc2ccccc2)C(=O)N2C(C(=O)[O-])=C(C)CO[C@@H]21.[Na+]`, the minimum inhibitory concentration (MIC) (usually the lowest concentration that inhibits growth of the organism) came to 100 µg/mL with Escherichia coli [1], 100 µg/mL against Klebsiella pneumoniae, 100 µg/mL with Escherichia coli [2] and 200 µg/mL against Escherichia coli [4]. The Geometric mean with Bacteria [3] was found to be 323 µM.
As to `CO[C@@]1(NC(=O)Cc2ccccc2)C(=O)N2C(C(=O)[O-])=C(CC#N)CO[C@@H]21.[Na+]`, the MIC with Escherichia coli [1] was 12.5 µg/mL; against Klebsiella pneumoniae, 25 µg/mL; with Escherichia coli [2] it was 25 µg/mL; in the assay with Escherichia coli [4], 50 µg/mL. In addition, the Geometric mean in the assay with Bacteria [5] is 63.6 µM.
For the compound `COCC1=C(C(=O)[O-])N2C(=O)[C@](NC(=O)Cc3ccccc3)(OC)[C@H]2OC1.[Na+]`, the MIC with Escherichia coli [1] is 25 µg/mL; against Klebsiella pneumoniae, 50 µg/mL; with Escherichia coli [2], 100 µg/mL; against Escherichia coli [4] it was 200 µg/mL. In the assay on Bacteria [5], this compound registered a Geometric mean of 178 µM.
The corresponding values for `CO[C@@]1(NC(=O)Cc2ccccc2)C(=O)N2C(C(=O)[O-])=C(COC(C)=O)CO[C@@H]21.[Na+]` are 0.78 µg/mL, 1.56 µg/mL, 3.13 µg/mL, 3.13 µg/mL and 4.36 µM.
The corresponding values for `CO[C@@]1(NC(=O)Cc2ccccc2)C(=O)N2C(C(=O)[O-])=C(CO)CO[C@@H]21.[Na+]` are 25 µg/mL, 50 µg/mL, 50 µg/mL, 100 µg/mL and 130 µM.
`CO[C@@]1(NC(=O)Cc2ccccc2)C(=O)N2C(C(=O)[O-])=C(C[n+]3ccccc3)COC21` (stereo not given in full): the MIC in the assay on Escherichia coli [1], with Klebsiella pneumoniae, in the assay with Escherichia coli [2] and with Escherichia coli [4] was 12.5 µg/mL (≈ 29.5 µM) each time. In the assay on Bacteria [5], this compound had a Geometric mean of 29.5 µM.
Consider `CO[C@@]1(NC(=O)Cc2ccccc2)C(=O)N2C(C(=O)[O-])=C(CSC)CO[C@@H]21.[Na+]`, for which the MIC against Escherichia coli [1] was 50 µg/mL; against Klebsiella pneumoniae, 100 µg/mL; against Escherichia coli [2], 200 µg/mL; in the assay on Escherichia coli [4], above 400 µg/mL. Further, the Geometric mean with Bacteria [5] worked out at 406 µM.
As for `CO[C@@]1(NC(=O)Cc2ccccc2)C(=O)N2C(C(=O)[O-])=C(COC(N)=O)COC21.[Na+]` (stereo not given in full), the MIC in the assay on Escherichia coli [1] was 0.78 µg/mL; in the assay with Klebsiella pneumoniae, 3.13 µg/mL; with Escherichia coli [2], 0.78 µg/mL; with Escherichia coli [4] it was 3.13 µg/mL. The Geometric mean in the assay on Bacteria [5] turned out to be 3.66 µM.
On to `CO[C@@]1(NC(=O)Cc2ccccc2)C(=O)N2C(C(=O)[O-])=C(CSc3nnnn3C)CO[C@@H]21.[Na+]`, for which the MIC turned out to be 0.1 µg/mL against Escherichia coli [1], 0.39 µg/mL against Klebsiella pneumoniae, 0.39 µg/mL in the assay with Escherichia coli [2] and 0.78 µg/mL against Escherichia coli [4]. In the assay with Bacteria [5], this compound came in with a Geometric mean of 0.684 µM.
